The text below walks through data of PMC5730044 (International journal of medical microbiology : IJMM, 2014).

Assay [1] relates to S. pneumoniae CF6937. The assay is described as follows: Broth microdilution assay. Type of assay: cell-based. Particulars: Streptococcus pneumoniae, CF6937, 18 h, read-out: 90% minimal inhibitory concentration. In general terms: In broth dilution the organism is exposed to a series of concentrations in liquid medium.
Assay [2] concerns S. pneumoniae. The experiment in a line: Broth microdilution assay. Type of assay: cell-based. To be noted: Streptococcus pneumoniae, read-out: MIC90 values. In short, it runs like this: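 Pneumococci were pre-grown in BHI with gentle shaking at 37°C for 4–5 h (mid-exponential), adjusted to McFarland 0.5 (1.5 × 10^8 cfu/mL) and diluted 50× in BHI. 50 µL bacteria plus 100 µL of two-fold compound dilutions (top 50 or 200 µM) in BHI were run in duplicate, overnight at 37°C, 5% CO₂. OD620 at 18 h minus 0 h was taken relative to no-compound growth control; MIC90 is 90% turbidity reduction.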

For assay [3], the system named is S. pneumoniae DSM20566. The experiment in a line: Biofilm inhibition assay. Type of assay: cell-based. To be noted: DSM20566, TSB, 24 h.
Assay [4] has as its system S. pneumoniae CJ9400. The experiment in a line: Minimal bactericidal concentration. To be noted: viability reduced by ≥99.9%. Type of assay: cell-based.
For assay [5], the system named is S. pneumoniae BC7326. The experiment in a line: Minimal bactericidal concentration. Type of assay: cell-based. To be noted: viability reduced by ≥99.9%.
Assay [6] deals with S. pneumoniae PN8828. The assay is described as follows: Broth microdilution assay. Type of assay: cell-based. Particulars: Streptococcus pneumoniae, PN8828, 18 h, read-out: 90% minimal inhibitory concentration.
In assay [7] the test system is S. pneumoniae CJ9400. The experiment in a line: Biofilm inhibition assay. Type of assay: cell-based. Particulars: CJ9400, TSB, 24 h.
Assay [8] has as its system S. pneumoniae PN8828. The assay is described as follows: Biofilm inhibition assay. Type of assay: cell-based. Particulars: PN8828, TSB, 24 h.
Assay [9] has as its system S. pneumoniae BC7326. The assay is described as follows: Biofilm inhibition assay. Particulars: BC7326, TSB, 24 h. Type of assay: cell-based.
For assay [10], the system named is S. pneumoniae D39. The experiment in a line: Biofilm inhibition assay. Type of assay: cell-based. To be noted: D39, TSB, 24 h.
In assay [11] the test system is S. pneumoniae CF8919. The experiment in a line: Biofilm inhibition assay. Type of assay: cell-based. Particulars: CF8919, TSB, 24 h.
Assay [12] relates to S. pneumoniae DSM14378. The experiment in a line: Broth microdilution assay. To be noted: Streptococcus pneumoniae, DSM14378, 18 h, read-out: 90% minimal inhibitory concentration. Type of assay: cell-based.
The subject of assay [13] is S. pneumoniae. The assay is described as follows: Bactericidal activity, studied pneumococci. To be noted: for concentration up to which no inhibitory or bactericidal activity was exhibited: maximum tested concentration. Type of assay: cell-based.
Assay [14] has as its system S. pneumoniae CF8919. The assay is described as follows: Broth microdilution assay. Type of assay: cell-based. Particulars: Streptococcus pneumoniae, CF8919, 18 h, read-out: 90% minimal inhibitory concentration.
Assay [15] has as its system S. pneumoniae DSM20566. The assay is described as follows: Minimal bactericidal concentration. Type of assay: cell-based. Particulars: viability reduced by ≥99.9%.
Assay [16] relates to S. pneumoniae CJ9400. The assay is described as follows: Broth microdilution assay. Particulars: Streptococcus pneumoniae, CJ9400, 18 h, read-out: 90% minimal inhibitory concentration. Type of assay: cell-based.
For assay [17], the system named is S. pneumoniae D39. The assay is described as follows: Broth microdilution assay. Type of assay: cell-based. To be noted: Streptococcus pneumoniae, D39, 18 h, read-out: 90% minimal inhibitory concentration.
The test system of assay [18] is S. pneumoniae DSM14378. The assay is described as follows: Biofilm inhibition assay. Type of assay: cell-based. Particulars: DSM14378, TSB, 24 h.
Assay [19] concerns S. pneumoniae CF6937. The experiment in a line: Minimal bactericidal concentration. Type of assay: cell-based. Particulars: viability reduced by ≥99.9%.
The test system of assay [20] is S. pneumoniae BC57. The assay is described as follows: Biofilm inhibition assay. Type of assay: cell-based. Particulars: BC57, TSB, 24 h.
Assay [21] has as its system S. pneumoniae BC57. The assay is described as follows: Broth microdilution assay. Type of assay: cell-based. Particulars: Streptococcus pneumoniae, BC57, 18 h, read-out: 90% minimal inhibitory concentration.
Assay [22] deals with S. pneumoniae DSM20566. The experiment in a line: Broth microdilution assay. Type of assay: cell-based. To be noted: Streptococcus pneumoniae, DSM20566, 18 h, read-out: 90% minimal inhibitory concentration.
Assay [23] deals with S. pneumoniae D39. The assay is described as follows: Minimal bactericidal concentration. Type of assay: cell-based. To be noted: viability reduced by ≥99.9%.
Assay [24] relates to S. pneumoniae DSM14378. The experiment in a line: Minimal bactericidal concentration. Type of assay: cell-based. Particulars: viability reduced by ≥99.9%.
Assay [25] has as its system S. pneumoniae BC7326. The assay is described as follows: Broth microdilution assay. Type of assay: cell-based. To be noted: Streptococcus pneumoniae, BC7326, 18 h, read-out: 90% minimal inhibitory concentration.
For assay [26], the system named is S. pneumoniae CF6937. The experiment in a line: Biofilm inhibition assay. Type of assay: cell-based. Particulars: CF6937, TSB, 24 h.
For assay [27], the system named is pneumococcal adherence to pulmonary epithelial A549 cells. To be noted: DSM20566 and PN8828.
Another assay addresses pneumococcal NA (Streptococcus pneumoniae, UniProt P62575). Type of assay: biochemical, S. pneumoniae. To be noted: read-out: IC50, CL-based assay; range among the strains.
Assay [28] relates to pneumococcal NA of strain CJ9400. The assay is described as follows: Lectin-based hemagglutination. Type of assay: cell-based, S. pneumoniae. Particulars: minimal NA inhibitory concentration.
Assay [29] has as its system pneumococcal NA of strain D39. The assay is described as follows: Lectin-based hemagglutination. Type of assay: cell-based, S. pneumoniae. Particulars: for Inhibitory concentration (HA assay): minimal NA inhibitory concentration, strain D39.
Assay [30] relates to pneumococcal NA of strain DSM20566. The experiment in a line: Lectin-based hemagglutination. Type of assay: cell-based, S. pneumoniae. To be noted: minimal NA inhibitory concentration.
For assay [31], the target named is recombinant NanA of DSM20566 (Streptococcus pneumoniae, UniProt P62575). Type of assay: biochemical, S. pneumoniae. To be noted: read-out: substrate affinity (Km) of rNanA; substrate 4-MUNANA.

One may read the MIC90 as the lowest concentration that inhibits either 90% of growth or 90% of the strains tested, depending on the study. As usually defined, the IC50 is the concentration at which inhibition is half-maximal. What is called Km is the substrate concentration at which the rate is half of its maximum.

Converted amounts (≈) assume the structure as drawn. Structures can show the parent of a compound that is named as a salt. Some results are limits rather than exact numbers.

Chain of recombinant NanA of DSM20566 (P62575 116-1035 limits assumed): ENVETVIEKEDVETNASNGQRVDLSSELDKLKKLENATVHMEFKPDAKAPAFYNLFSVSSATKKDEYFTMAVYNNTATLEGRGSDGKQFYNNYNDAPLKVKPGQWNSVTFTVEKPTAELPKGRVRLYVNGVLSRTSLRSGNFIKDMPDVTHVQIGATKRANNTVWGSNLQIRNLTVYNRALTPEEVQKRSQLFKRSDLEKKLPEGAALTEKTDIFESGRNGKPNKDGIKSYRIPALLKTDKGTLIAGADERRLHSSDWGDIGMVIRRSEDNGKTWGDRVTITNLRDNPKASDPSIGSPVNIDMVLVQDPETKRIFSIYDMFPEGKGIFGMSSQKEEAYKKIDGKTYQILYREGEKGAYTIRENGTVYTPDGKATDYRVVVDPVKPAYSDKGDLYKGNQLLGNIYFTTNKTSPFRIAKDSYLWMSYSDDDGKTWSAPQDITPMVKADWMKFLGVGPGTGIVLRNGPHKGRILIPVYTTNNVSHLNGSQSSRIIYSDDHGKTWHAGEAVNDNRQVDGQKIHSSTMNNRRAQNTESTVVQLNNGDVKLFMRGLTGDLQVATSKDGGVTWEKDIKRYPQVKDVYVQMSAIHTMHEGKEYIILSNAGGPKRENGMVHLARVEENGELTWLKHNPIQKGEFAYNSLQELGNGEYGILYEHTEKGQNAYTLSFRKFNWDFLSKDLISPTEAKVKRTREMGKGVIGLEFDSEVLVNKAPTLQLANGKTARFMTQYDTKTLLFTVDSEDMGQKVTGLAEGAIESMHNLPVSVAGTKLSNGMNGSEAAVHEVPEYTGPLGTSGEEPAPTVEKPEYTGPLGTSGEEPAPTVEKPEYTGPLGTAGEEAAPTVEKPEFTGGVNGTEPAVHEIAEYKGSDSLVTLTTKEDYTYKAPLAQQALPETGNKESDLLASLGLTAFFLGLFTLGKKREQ
Chain of pneumococcal NA (P62575 54-1006): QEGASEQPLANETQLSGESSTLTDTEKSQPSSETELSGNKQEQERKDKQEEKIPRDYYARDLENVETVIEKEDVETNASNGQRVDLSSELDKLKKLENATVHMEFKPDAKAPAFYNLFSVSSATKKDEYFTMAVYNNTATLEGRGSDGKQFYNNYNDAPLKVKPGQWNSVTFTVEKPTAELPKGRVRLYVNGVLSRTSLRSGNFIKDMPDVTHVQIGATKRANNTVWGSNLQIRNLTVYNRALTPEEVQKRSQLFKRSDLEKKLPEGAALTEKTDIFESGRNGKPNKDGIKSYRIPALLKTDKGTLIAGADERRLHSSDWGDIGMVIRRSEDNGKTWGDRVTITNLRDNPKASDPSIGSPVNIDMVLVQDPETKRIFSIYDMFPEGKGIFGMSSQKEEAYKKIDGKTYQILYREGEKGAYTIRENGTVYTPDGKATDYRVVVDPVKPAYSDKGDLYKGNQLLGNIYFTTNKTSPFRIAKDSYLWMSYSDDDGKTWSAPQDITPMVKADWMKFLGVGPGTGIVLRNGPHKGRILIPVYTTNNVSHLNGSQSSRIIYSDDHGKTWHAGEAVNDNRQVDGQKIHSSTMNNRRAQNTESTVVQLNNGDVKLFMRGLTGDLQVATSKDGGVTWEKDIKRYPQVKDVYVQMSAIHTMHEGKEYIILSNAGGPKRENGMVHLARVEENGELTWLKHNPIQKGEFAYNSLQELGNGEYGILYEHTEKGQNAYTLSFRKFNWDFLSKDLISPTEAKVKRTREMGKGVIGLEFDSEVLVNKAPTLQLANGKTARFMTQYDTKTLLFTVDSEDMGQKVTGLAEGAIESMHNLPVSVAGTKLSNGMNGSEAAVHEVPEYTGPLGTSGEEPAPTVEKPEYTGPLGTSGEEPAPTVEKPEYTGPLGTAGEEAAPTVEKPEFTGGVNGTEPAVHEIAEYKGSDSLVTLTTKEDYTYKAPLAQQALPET

On to `CO[C@H]1/C=C/O[C@@]2(C)Oc3c(C)c(O)c4c(O)c(c(/C=N/N5CCN(C)CC5)c(O)c4c3C2=O)NC(=O)/C(C)=C\C=C\[C@H](C)[C@H](O)[C@@H](C)[C@@H](O)[C@@H](C)[C@H](OC(C)=O)[C@@H]1C` [rifampicin], for which the MIC was 0.034 ± 0.028 µM (≈ 0.028 µg/mL) with S. pneumoniae CF6937 [1]; 0.005 ± 0.001 µM (≈ 0.00411 µg/mL) in the assay with S. pneumoniae PN8828 [6]; 0.031 ± 0.023 µM (≈ 0.0255 µg/mL) in the assay with S. pneumoniae DSM14378 [12]; 0.009 ± 0.001 µM (≈ 0.00741 µg/mL) in the assay with S. pneumoniae CF8919 [14]; 0.032 ± 0.03 µM (≈ 0.0263 µg/mL) with S. pneumoniae CJ9400 [16]; 0.021 ± 0.002 µM (≈ 0.0173 µg/mL) in the assay with S. pneumoniae D39 [17]. Moreover, the MIC came out at 0.012 ± 0.002 µM (≈ 0.00988 µg/mL) with S. pneumoniae BC57 [21], 0.041 ± 0.011 µM (≈ 0.0337 µg/mL) in the assay with S. pneumoniae DSM20566 [22] and 0.016 ± 0.005 µM (≈ 0.0132 µg/mL) with S. pneumoniae BC7326 [25]. In addition, the MIC90 in the assay on S. pneumoniae [2] fell in the range of 0.01 to 0.04 µM (≈ 0.00823 to 0.0329 µg/mL). The “90% minimal biofilm inhibitory concentration” value is 0.049 ± 0.030 µM with S. pneumoniae DSM20566 [3]; 0.003 ± 0.001 µM with S. pneumoniae CJ9400 [7]; 0.011 ± 0.007 µM in the assay with S. pneumoniae PN8828 [8]; 0.016 ± 0.010 µM in the assay with S. pneumoniae BC7326 [9]; 0.013 ± 0.002 µM in the assay on S. pneumoniae D39 [10]; 0.006 ± 0.004 µM in the assay with S. pneumoniae CF8919 [11]. Besides, the “90% minimal biofilm inhibitory concentration” value with S. pneumoniae DSM14378 [18] worked out at 0.014 ± 0.008 µM; with S. pneumoniae BC57 [20], 0.012 ± 0.001 µM; in the assay with S. pneumoniae CF6937 [26], 0.020 ± 0.002 µM. Also, the Bactericidal concentration in the assay with S. pneumoniae CJ9400 [4] turned out to be 0.23 ± 0.16 µM; in the assay on S. pneumoniae BC7326 [5] it was 0.08 ± 0.03 µM; in the assay with S. pneumoniae DSM20566 [15], 1.97 ± 1.23 µM; with S. pneumoniae CF6937 [19] it was 0.05 ± 0.03 µM; in the assay with S. pneumoniae D39 [23], 0.22 ± 0.09 µM; in the assay with S. pneumoniae DSM14378 [24], 0.14 ± 0.06 µM. Besides, the “factor of reduction of viability of pneumococci” value in the assay on S. pneumoniae [13] (within 18 h) is listed as greater than 1000.

In the case of `O=C(CCc1ccccc1)C[C@@H]1C[C@@H](c2ccccc2)c2c(cc(/C=C/c3ccccc3)oc2=O)O1` [katsumadain A], the MIC in the assay with S. pneumoniae CF6937 [1], in the assay on S. pneumoniae PN8828 [6], in the assay on S. pneumoniae DSM14378 [12], in the assay with S. pneumoniae CF8919 [14], in the assay with S. pneumoniae CJ9400 [16] and in the assay on S. pneumoniae D39 [17] was greater than 50 µM each time. Moreover, the MIC in the assay on S. pneumoniae BC57 [21], with S. pneumoniae DSM20566 [22] and with S. pneumoniae BC7326 [25] was greater than 50 µM in each case. For the same molecule, the “90% minimal biofilm inhibitory concentration” value in the assay on S. pneumoniae DSM20566 [3], in the assay on S. pneumoniae CJ9400 [7], in the assay on S. pneumoniae PN8828 [8], in the assay on S. pneumoniae BC7326 [9], in the assay with S. pneumoniae D39 [10] and in the assay on S. pneumoniae CF8919 [11] was greater than 50 µM each time. Moreover, the “90% minimal biofilm inhibitory concentration” value in the assay on S. pneumoniae DSM14378 [18], with S. pneumoniae BC57 [20] and in the assay with S. pneumoniae CF6937 [26] was greater than 50 µM throughout. Moreover, the Bactericidal concentration in the assay on S. pneumoniae CJ9400 [4], in the assay with S. pneumoniae BC7326 [5], in the assay on S. pneumoniae DSM20566 [15], in the assay on S. pneumoniae CF6937 [19], with S. pneumoniae D39 [23] and with S. pneumoniae DSM14378 [24] was greater than 50 µM in each case. In [27], the “effect on adhesion of pneumococci to A549 cells (in words)” value is “did not reduce pneumococcal adherence”. Further, the “concentration up to which no inhibitory or bactericidal activity was exhibited” value with S. pneumoniae [13] was greater than 50 µM. At pneumococcal NA, the IC50 lay within 310 to 1610 nM. The entries for the “Inhibitory concentration (HA assay)” value in assay [28], in [29] and in [30] were 0.7 ± 0.4 µM, 1.0 ± 0.0 µM and 3.2 ± 0.0 µM, respectively.

For `CC(=O)N[C@H]1[C@H]([C@H](O)[C@H](O)CO)O[C@@](Oc2ccc3c(C)cc(=O)oc3c2)(C(=O)O)C[C@@H]1O` [4-MUNANA, 2′-(4-methylumbelliferyl)-α-D-N-acetylneuraminic acid sodium salt hydrate], the Km in [31] was found to be 23.6 µM.

For `CC(=O)N[C@H]1[C@H]([C@H](O)[C@H](O)CO)OC(C(=O)O)=C[C@@H]1O` [DANA, 2,3-dehydro-2-deoxy-N-acetylneuraminic acid], the “90% minimal biofilm inhibitory concentration” value with S. pneumoniae DSM20566 [3], in the assay on S. pneumoniae CJ9400 [7], in the assay with S. pneumoniae PN8828 [8], in the assay on S. pneumoniae BC7326 [9], with S. pneumoniae D39 [10] and with S. pneumoniae CF8919 [11] was greater than 50 µM throughout. Also, the “90% minimal biofilm inhibitory concentration” value with S. pneumoniae DSM14378 [18], in the assay with S. pneumoniae BC57 [20] and with S. pneumoniae CF6937 [26] was greater than 50 µM throughout. The Bactericidal concentration in the assay with S. pneumoniae CJ9400 [4], with S. pneumoniae BC7326 [5], in the assay with S. pneumoniae DSM20566 [15], in the assay on S. pneumoniae CF6937 [19], in the assay with S. pneumoniae D39 [23] and in the assay with S. pneumoniae DSM14378 [24] was greater than 50 µM throughout. The “effect on adhesion of pneumococci to A549 cells (in words)” value in assay [27] is recorded as “did not reduce pneumococcal adherence”. Besides, the “concentration up to which no inhibitory or bactericidal activity was exhibited” value in the assay with S. pneumoniae [13] is greater than 50 µM. Besides, the “Inhibitory concentration (HA assay)” value in [28] is 15.4 ± 10.8 µM; in assay [29], greater than 100 µM; in [30], 45.3 ± 30.6 µM. The “activity in HA assay (in words)” value in assay [29] (reference strain D39) is given as “no activity”.
